Source: PMC3150610 (Journal of medicinal chemistry, 2011)
Blank lines part the entries; values can stand above or below the compound they belong to.

Tests used:
human thrombin = human thrombin (Homo sapiens, UniProt P00734); test: Michaelis-Menten kinetics of Spectrozyme TH hydrolysis by thrombin; type: biochemical; details: for VMAX of Spectrozyme TH hydrolysis: pH 7.4
Procedure, shortened: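 Human α-thrombin (5–10 nM) with Spectrozyme TH at 10 to 600 μM, at fixed test compound levels of 0–30 μM. Run in 20 mM Tris-HCl, pH 7.4, at 37 °C. Initial rate taken from the linear rise in A405 while under 10% of substrate was consumed. Data fitted to the Michaelis-Menten equation for KM and VMAX.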

citrated human plasma [1] = test: Prothrombin time; details: thromboplastin initiator
Procedure, shortened: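 Test compound brought up in citrated human plasma and held 30 s at 37 °C. Pre-warmed thromboplastin (reconstituted per manufacturer, 37 °C) then added and clotting time read on a fibrometer in a one-stage assay. Deionized water served as the no-anticoagulant control. Run in duplicate. Quadratic trendline fit gave the concentration doubling PT.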

citrated human plasma [2] = test: Activated partial thromboplastin time; details: ellagic acid initiator
Procedure, shortened: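 Test compound in citrated human plasma with pre-warmed APTT reagent (0.2% ellagic acid), incubated 4 min. Clotting started with 25 mM CaCl2 at 37 °C and time to clot read on a fibrometer. One-stage recalcification format, each assay in duplicate. Clotting time versus concentration fitted to a quadratic trendline to get the concentration that doubles APTT.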

Human α-thrombin = Human α-thrombin (Homo sapiens, UniProt P00734); type: biochemical; details: for fold change in IC50 (weaker) relative to 12a: comparator 12a; for fold weaker thrombin inhibition of di-sulfated dimers: comparator not given

mechanism of thrombin inhibition (human thrombin; Michaelis-Menten kinetics): non-competitive, allosteric mechanism
VMAX of Spectrozyme TH hydrolysis (human thrombin; in presence of 1.5 μM 12a): 97 ± 13 mAUmin^−1μM^−1
VMAX of Spectrozyme TH hydrolysis (human thrombin; in presence of 3.0 μM 12a): 107 ± 14 mAUmin^−1μM^−1
VMAX of Spectrozyme TH hydrolysis (human thrombin; in presence of 10.5 μM 12a): 73 ± 13 mAUmin^−1μM^−1
VMAX of Spectrozyme TH hydrolysis (human thrombin; in presence of 30 μM 12a): 66 ± 6 mAUmin^−1μM^−1
decrease in maximal velocity of reaction (human thrombin; upon approximately 50% saturation of the enzyme): ~ 34%
Compound: CCOC(=O)c1c(C)oc2cc(OC)c(OCc3oc4cc(OC)c(OS(=O)(=O)[O-])cc4c3C(=O)OCC)cc12.[Na+] [12a]

Compound: COC(=O)c1c(C)oc2cc(OC)c(OCc3oc4cc(OC)c(OS(=O)(=O)[O-])cc4c3C(=O)OC)cc12.[Na+] [12b]
concentration required to double PT (2×PT) (citrated human plasma [1]): 850 to 2100 µM

fold improvement of inhibition potency with lipophilicity of 3-ester (Human α-thrombin; across 12a, 12b, 12c): 8.2 fold
Compound: COc1cc2oc(C)c(C(=O)OC(C)(C)C)c2cc1OCc1oc2cc(OC)c(OS(=O)(=O)[O-])cc2c1C(=O)OC(C)(C)C.[Na+] [12c]
concentration required to double APTT (2×APTT) (citrated human plasma [2]): 355 to 1250 µM

fold change in IC50 (weaker) relative to 12a (Human α-thrombin): 6.2 fold
Compound: COCCOC(=O)c1c(C)oc2cc(OC)c(OCc3oc4cc(OC)c(OS(=O)(=O)[O-])cc4c3C(=O)OCCOC)cc12.[Na+] [12d]

Compound: CCOC(=O)c1c(C)oc2cc(OCC)c(OCc3oc4cc(OCC)c(OS(=O)(=O)[O-])cc4c3C(=O)OCC)cc12.[Na+] [12e]
concentration required to double APTT (2×APTT) (citrated human plasma [2]): 355 to 1250 µM

fold increase in potency, ethyl to isopropyl at 6-position (Human α-thrombin; 12f versus 12e): ~4 fold
Compound: CCOC(=O)c1c(C)oc2cc(OC(C)C)c(OCc3oc4cc(OC(C)C)c(OS(=O)(=O)[O-])cc4c3C(=O)OCC)cc12.[Na+] [12f]

fold change in IC50 (weaker) relative to 12a (Human α-thrombin): 2.2 fold
Compound: CCOC(=O)c1c(COc2cc3c(C(=O)OCC)c(CN4CCOCC4)oc3cc2OC)oc2cc(OC)c(OS(=O)(=O)[O-])cc12.[Na+] [compound 13]

fold loss of affinity from t-butyl ester dimer (Human α-thrombin; comparator printed as dimer 2c): more than 270 fold
Compound: COc1cc2oc(C)c(C(=O)N3CCOCC3)c2cc1OCc1oc2cc(OC)c(OS(=O)(=O)[O-])cc2c1C(=O)N1CCOCC1.[Na+] [compound 14]

fold change in IC50 (weaker) relative to 12a (Human α-thrombin): 6.2 fold
Compound: COc1cc2oc(C)c(C(=O)O)c2cc1OCc1oc2cc(OC)c(OS(=O)(=O)[O-])cc2c1C(=O)O.[Na+] [compound 15]

fold weaker thrombin inhibition of di-sulfated dimers (Human α-thrombin): 6–17 fold
Compound: CCOC(=O)c1c(C)oc2cc(OCc3oc4cc(OC)c(OS(=O)(=O)[O-])cc4c3C(=O)OCC)c(OS(=O)(=O)[O-])cc12.[Na+].[Na+] [compound 17]

fold weaker thrombin inhibition of di-sulfated dimers (Human α-thrombin): 6–17 fold
Compound: CCOC(=O)c1c(C)oc2cc(OC)c(OCc3oc4cc(OS(=O)(=O)[O-])c(OS(=O)(=O)[O-])cc4c3C(=O)OCC)cc12.[Na+].[Na+] [compound 18]
